Calls of active or inactive are those of the source. The rule behind the calls is not given here.
Assays:
Staphylococcus aureus [1] = assay: Bactericidal activity against methicillin-resistant Staphylococcus aureus ATCC BAA-44 at 30 nM irradiated with white light for 2 mins and measured after overnight incubation by drip-streak plate method relative to control; format: functional
How it was run: (§1)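 MRSA ATCC BAA-44 cells incubated with a range of compound concentrations, then irradiated for 2 min with a white-light lamp or kept in the dark. Colonies were counted at the dilution giving 30–300 colonies. Each experiment had 3 replicates and was repeated in 3 independent experiments.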

[2] = Induction of singlet oxygen generation at 1285 nm at 10 uM; format: functional
Staphylococcus aureus [3] = assay: Bactericidal activity against methicillin-resistant Staphylococcus aureus ATCC BAA-44 at 5 uM irradiated with white light for 2 mins and measured after overnight incubation by drip-streak plate method; format: functional, organism-based; how it was run: as §1
Acinetobacter baumannii [4] = assay: Bactericidal activity against Acinetobacter baumannii ATCC BAA1797 at 1.25 ug/ml incubated under dark condition; format: ADME, organism-based
Klebsiella pneumoniae [5] = assay: Bactericidal activity against carbapenem-resistant Klebsiella pneumoniae ATCC BAA-2146 at 2 ug/ml incubated under dark condition; format: ADME, organism-based
Pseudomonas aeruginosa [6] = assay: Bactericidal activity against Pseudomonas aeruginosa ATCC BAA-2114 at 2 ug/ml incubated under dark condition; format: ADME, organism-based
Escherichia coli [7] = assay: Bactericidal activity against Escherichia coli ATCC 25922 at 2 ug/ml incubated under dark condition; format: ADME, organism-based
Escherichia coli [8] = assay: Bactericidal activity against Escherichia coli ATCC 25922 at 5 uM in presence of light; format: functional, organism-based
Staphylococcus aureus [9] = assay: Bactericidal activity against methicillin-resistant Staphylococcus aureus ATCC BAA1717 at 1 uM in presence of light; format: functional, organism-based
Klebsiella pneumoniae [10] = assay: Bactericidal activity against carbapenem-resistant Klebsiella pneumoniae ATCC BAA-2146 at 5 uM in presence of light and polymyxin E; format: functional, organism-based
Pseudomonas aeruginosa [11] = assay: Bactericidal activity against Pseudomonas aeruginosa ATCC BAA-2114 at 2 ug/ml in presence of light; format: functional, organism-based
Staphylococcus aureus [12] = assay: Disruption of cell membrane in methicillin-resistant Staphylococcus aureus ATCC BAA-44 in presence of light by scanning electron microscopic method; format: functional, organism-based
Klebsiella pneumoniae [13] = assay: Bactericidal activity against carbapenem-resistant Klebsiella pneumoniae ATCC BAA-2146 at 5 uM incubated under dark condition in presence of polymyxin E; format: ADME, organism-based
Pseudomonas aeruginosa [14] = assay: Bactericidal activity against Pseudomonas aeruginosa ATCC BAA-2114 at 5 uM in presence of light; format: functional, organism-based
Staphylococcus aureus [15] = assay: Disruption of cell membrane in methicillin-resistant Staphylococcus aureus ATCC BAA-44 incubated under dark condition by scanning electron microscopic method; format: organism-based
Klebsiella pneumoniae [16] = assay: Bactericidal activity against carbapenem-resistant Klebsiella pneumoniae ATCC BAA-2146 at 5 uM incubated under dark condition; format: ADME, organism-based
Streptococcus pyogenes [17] = assay: Bactericidal activity against Streptococcus pyogenes ATCC 8133 at 1 uM incubated under dark condition; format: ADME, organism-based
How it was run: (§2)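 Bacterial suspensions (about 10^8 CFU/mL) were incubated with the compound at a range of concentrations and kept in the dark, the unirradiated control for a 2 min white-light exposure. Samples were diluted 10-fold, drip-streaked on TSA and incubated overnight at 37 °C. Colonies were counted at the dilution giving 30–300 colonies.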

Escherichia coli [18] = assay: Bactericidal activity against Escherichia coli ATCC 25922 at 5 uM incubated under dark condition in presence of polymyxin E; format: ADME, organism-based
Pseudomonas aeruginosa [19] = assay: Bactericidal activity against Pseudomonas aeruginosa ATCC BAA-2114 at 5 uM in presence of light and polymyxin E; format: functional, organism-based
Staphylococcus aureus [20] = assay: Disruption of cell membrane in methicillin-resistant Staphylococcus aureus ATCC BAA-44 at 10 uM incubated under dark condition by propidium iodide staining-based assay; format: organism-based
How it was run: (§3)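 MRSA ATCC BAA-44 cells were treated with compound with or without light, then stained with propidium iodide. Red PI fluorescence marks membrane disruption; green fluorescence comes from the compound. Phenylarsine oxide was the positive control.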

Staphylococcus aureus [21] = assay: Bactericidal activity against methicillin-resistant Staphylococcus aureus ATCC BAA-44 incubated under dark condition and measured after overnight incubation by drip-streak plate method; format: ADME, organism-based; conditions: in vitro; how it was run: as §1
Enterococcus faecalis [22] = assay: Bactericidal activity against Enterococcus faecalis ATCC 51299 at 1 uM incubated under dark condition; format: ADME, organism-based; how it was run: as §2
Acinetobacter baumannii [23] = assay: Bactericidal activity against Acinetobacter baumannii ATCC BAA1797 at 5 uM in presence of light; format: functional, organism-based
Klebsiella pneumoniae [24] = assay: Bactericidal activity against carbapenem-resistant Klebsiella pneumoniae ATCC BAA-2146 at 5 uM in presence of light; format: functional, organism-based
Escherichia coli [25] = assay: Bactericidal activity against Escherichia coli ATCC 25922 at 5 uM incubated under dark condition; format: ADME, organism-based
Streptococcus mutans [26] = assay: Bactericidal activity against Streptococcus mutans Ward's 85W 2357 at 1 uM in presence of light; format: functional, organism-based
Staphylococcus aureus [27] = assay: Bactericidal activity against methicillin-resistant Staphylococcus aureus ATCC BAA-44 at 1 uM irradiated with white light through mask for 2 mins and measured after overnight incubation; format: functional, organism-based
How it was run: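 MRSA ATCC BAA-44 cells were pre-treated with compound at 1 μM and spread over an agar plate. The plate was irradiated with white light through a mask for 2 min, incubated overnight at 37 °C and photographed to show where colonies grew.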

Streptococcus mutans [28] = assay: Bactericidal activity against Streptococcus mutans Ward's 85W 2357 at 1 uM incubated under dark condition; format: ADME, organism-based; how it was run: as §2
Acinetobacter baumannii [29] = assay: Bactericidal activity against Acinetobacter baumannii ATCC BAA1797 at 1.25 ug/ml in presence of light; format: functional, organism-based
Streptococcus pyogenes [30] = assay: Bactericidal activity against Streptococcus pyogenes ATCC 8133 at 1 uM in presence of light; format: functional, organism-based
Pseudomonas aeruginosa [31] = assay: Bactericidal activity against Pseudomonas aeruginosa ATCC BAA-2114 at 5 uM incubated under dark condition; format: ADME, organism-based
Escherichia coli [32] = assay: Bactericidal activity against Escherichia coli ATCC 25922 at 5 uM in presence of light and polymyxin E relative to control; format: functional
Acinetobacter baumannii [33] = assay: Bactericidal activity against Acinetobacter baumannii ATCC BAA1797 at 5 uM in presence of light and polymyxin E relative to control; format: functional
[34] = Induction of singlet oxygen generation at 1210 nm; format: functional
Enterococcus faecalis [35] = assay: Bactericidal activity against Enterococcus faecalis ATCC 51299 at 1 uM in presence of light; format: functional, organism-based
Staphylococcus aureus [36] = assay: Disruption of cell membrane in methicillin-resistant Staphylococcus aureus ATCC BAA-44 at 10 uM in presence of light by propidium iodide staining-based assay; format: functional, organism-based; how it was run: as §3
Escherichia coli [37] = assay: Bactericidal activity against Escherichia coli ATCC 25922 at 2 ug/ml in presence of light; format: functional, organism-based
[38] = Dark toxicity against human MCF7 cells assessed as decrease in cell viability by MTT assay; format: cell-based
How it was run: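 MCF-7 breast adenocarcinoma cells were incubated with compound without light. Viability was read by MTT colorimetric assay, and IC50 was derived from the concentration–response.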

Acinetobacter baumannii [39] = assay: Bactericidal activity against Acinetobacter baumannii ATCC BAA1797 at 5 uM incubated under dark condition; format: ADME, organism-based
Staphylococcus aureus [40] = assay: Bactericidal activity against methicillin-resistant Staphylococcus aureus ATCC BAA-44 at 0.1 uM irradiated with white light for 2 mins and measured after overnight incubation by drip-streak plate method relative to control; format: functional; how it was run: as §1
Klebsiella pneumoniae [41] = assay: Bactericidal activity against carbapenem-resistant Klebsiella pneumoniae ATCC BAA-2146 at 2 ug/ml in presence of light; format: functional, organism-based
Staphylococcus aureus [42] = assay: Bactericidal activity against Staphylococcus aureus ATCC 29213 at 1 uM in presence of light; format: functional, organism-based
Staphylococcus aureus [43] = assay: Bactericidal activity against methicillin-resistant Staphylococcus aureus ATCC BAA-44 irradiated with white light for 2 mins and measured after overnight incubation by drip-streak plate method; format: functional, organism-based; how it was run: as §1
Staphylococcus aureus [44] = assay: Bactericidal activity against Staphylococcus aureus ATCC 29213 at 1 uM incubated under dark condition; format: ADME, organism-based

C(=C\c1[nH]c2ccccc2c1/C=C/c1ccccc1)/c1ccccc1
fold change (FC) (Staphylococcus aureus [1]): 5

O=C1OC2(c3cc(I)c(O)c(I)c3Oc3c2cc(I)c(O)c3I)c2c(Cl)c(Cl)c(Cl)c(Cl)c21
Activity [2]: Active

Clc1ccccc1/C=C/c1[nH]c2ccccc2c1/C=C/c1ccccc1Cl
Activity (Staphylococcus aureus [3]): Active

Fc1ccc(/C=C/c2[nH]c3ccccc3c2/C=C/c2ccc(F)cc2)cc1
Activity (Staphylococcus aureus [3]): inactive

COLISTIN
Activity (Acinetobacter baumannii [4]): Non-Toxic
Activity (Klebsiella pneumoniae [5]): Non-Toxic
Activity (Pseudomonas aeruginosa [6]): Non-Toxic
Activity (Escherichia coli [7]): Non-Toxic

Clc1cccc(/C=C/c2[nH]c3ccccc3c2/C=C/c2cccc(Cl)c2)c1
Activity (Staphylococcus aureus [3]): inactive

Clc1ccc(/C=C/c2[nH]c3ccccc3c2/C=C/c2ccc(Cl)cc2)cc1
Activity (Escherichia coli [8]): inactive
Activity (Staphylococcus aureus [9]): Active
Activity (Klebsiella pneumoniae [10]): Active
Activity (Pseudomonas aeruginosa [11]): inactive
Activity (Staphylococcus aureus [12]): Active
Activity (Klebsiella pneumoniae [13]): Toxic
Activity (Pseudomonas aeruginosa [14]): inactive
Activity (Staphylococcus aureus [15]): Non-Toxic
Activity (Klebsiella pneumoniae [16]): Non-Toxic
Activity (Streptococcus pyogenes [17]): Non-Toxic
Activity (Escherichia coli [18]): Toxic
Activity (Pseudomonas aeruginosa [19]): Active
Activity (Staphylococcus aureus [20]): Non-Toxic
Activity (Staphylococcus aureus [21]): Dose-dependent effect
Activity (Enterococcus faecalis [22]): Non-Toxic
Activity (Acinetobacter baumannii [23]): inactive
Activity (Klebsiella pneumoniae [24]): inactive
Activity (Escherichia coli [25]): Non-Toxic
Activity (Streptococcus mutans [26]): Active
Activity (Staphylococcus aureus [27]): Active
Activity (Streptococcus mutans [28]): Non-Toxic
Activity (Acinetobacter baumannii [29]): inactive
Activity (Streptococcus pyogenes [30]): Active
Activity (Pseudomonas aeruginosa [31]): Non-Toxic
Activity (Escherichia coli [32]): 7 deltalog10CFU/ml
Activity (Acinetobacter baumannii [33]): 7 deltalog10CFU/ml
Activity [34]: Dose-dependent effect
Activity (Enterococcus faecalis [35]): Active
Activity (Staphylococcus aureus [36]): Active
Activity (Escherichia coli [37]): inactive
IC50 [38]: 47 µM
Activity (Acinetobacter baumannii [39]): Non-Toxic
Activity (Staphylococcus aureus [40]): 5 deltalog10CFU/ml
Activity (Klebsiella pneumoniae [41]): inactive
Activity (Staphylococcus aureus [42]): Active
Activity (Staphylococcus aureus [43]): Dose-dependent effect
Activity (Staphylococcus aureus [44]): Non-Toxic

COc1ccc(/C=C/c2[nH]c3ccccc3c2/C=C/c2ccc(OC)cc2)cc1
Activity (Staphylococcus aureus [3]): inactive

CN(C)[C@@H]1C(O)=C(C(N)=O)C(=O)[C@@]2(O)C(O)=C3C(=O)c4c(O)cccc4[C@@](C)(O)[C@H]3C[C@@H]12 [TETRACYCLINE]
IC50 [38]: 41.6 µM

CCn1cc(C(=O)O)c(=O)c2cc(F)c(N3CCNCC3)cc21 [NORFLOXACIN]
IC50 [38]: 13.8 µM

Reference: ChEMBL document CHEMBL4229395, “Photoactivated 2,3-distyrylindoles kill multi-drug resistant bacteria” (Bioorg Med Chem Lett, 2018)
